Measurements from publication PMC3398233 (Chemical Research in Toxicology, 2012).
Values after ≈ are worked out from the molar mass of the structure shown. Values joined by “and” are separate entries in the source; they are usually repeats but may differ in a detail not shown here. Identical values can stand only once.

Experiments:
[1] = tested on: PCE; experiment: DEHP hydrolysis to MEHP by PCE; assay type: in vitro ADME, porcine; conditions: 127 vs 1.08 pmol min^-1 mg protein^-1
[2] = tested on: PCE; conditions: DEHP 50 μM; cited from earlier work
[3] = cited from earlier work
[4] = TBB/TBPH metabolism in human liver microsomes; assay type: in vitro ADME
[5] = tested on: hepatic porcine carboxylesterase; experiment: Metabolism in purified hepatic porcine carboxylesterase; assay type: in vitro ADME; conditions: Michaelis-Menten model, 10-min incubations
[6] = tested on: fathead minnows (Pimephales promelas); conditions: dietary exposure to commercial mixture containing TBB and TBPH; cited from earlier work
[7] = Solubility limit of TBB in incubation buffer; assay type: physicochemical; conditions: potassium phosphate buffer, pH 7.4
Outline: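 Practical upper limit judged from kinetics incubations in 100 mM potassium phosphate (pH 7.4), glass tubes, shaking at 37°C, 10 min, nine concentrations 0.0078–31.1 μM. Dosing concentrations checked by LC/MS/MS (negative APCI, C18 column, isocratic 98% methanol). Limit taken as the highest concentration without unacceptably high variability in measured substrate concentration.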

[8] = Phase II metabolism; assay type: in vitro ADME, human; conditions: HLM; for Phase II metabolites detected (glucuronidation): 2 mM UDPGA, alamethicin, MgCl2, 90 min; for loss of parent compound during Phase II incubation: glucuronidation cofactors, 90 min
[9] = Phase II metabolism; assay type: in vitro ADME, human; conditions: cytosol, 90 min; for Phase II metabolites detected (sulfation, glutathione conjugation): PAPS or reduced glutathione; for loss of parent compound during Phase II incubation: sulfation / glutathione cofactors

**Q.** With CCCCC(CC)COC(=O)c1ccccc1C(=O)OCC(CC)CCCC (stereo not drawn) [DEHP, bis(2-ethylhexyl) phthalate] as the compound, how does the “DEHP hydrolysis rate relative to TBPH hydrolysis rate in PCE” value [1] read?
**A.** approximately 100 times

**Q.** And the “MEHP formation rate from DEHP in PCE” value [2]?
**A.** 127 pmol min^-1 mg protein^-1

**Q.** Which “estimated log KOW” value [3] does the source give for CCCCC(CC)COC(=O)c1cc(Br)c(Br)c(Br)c1Br (stereo not drawn) [TBB, 2-ethylhexyl-2,3,4,5-tetrabromobenzoate] here?
**A.** 8.8

**Q.** And the “decrease of TBB during incubation (amount)” value ([4]; 60-min incubation, HLM 40 μg protein mL^-1, TBB 27.1 ± 1.3 μM)?
**A.** ~2.9 nmol

**Q.** And the “reduction in the concentration of TBB” value ([4]; 60-min incubations with HLM, metabolite identification, GC/MS)?
**A.** 79.9 ± 4.6%

**Q.** And the “Vmax for TBBA formation in HLM” value ([4]; Michaelis-Menten model, 10-min incubations, 40 μg protein mL^-1, TBB 0.0078–31.1 μM)?
**A.** 0.644 ± 0.144 nmol min^-1 mg protein^-1

**Q.** And the “effect of NADPH on the formation rate of TBBA” value ([4]; NADPH 0, 0.3, 3.0 and 30 mM, data not shown)?
**A.** did not significantly affect

**Q.** What about the Km at 10 min ([4]; both, human, pH 7.4, Km for TBBA formation in HLM, Michaelis-Menten model, 10-min incubations, 40 μg protein mL^-1, TBB 0.0078–31.1 μM) of the same compound?
**A.** 11.1 ± 3.9 µM

**Q.** What about the Km ([4]; read-out: Km for TBBA formation in HLM, Michaelis-Menten model, 10-min incubations, 40 μg protein mL^-1, TBB 0.0078–31.1 μM) of the same compound?
**A.** ~10 µM

**Q.** What about the “Vmax for TBBA formation in PCE” value [5] of the same compound?
**A.** 24.4 ± 2.6 nmol min^-1 mg protein^-1

**Q.** What about the Km ([5]; read-out: Km for TBBA formation in PCE) of the same compound?
**A.** 9.3 µM and ~10 µM

**Q.** What about the “metabolism in fathead minnows” value [6] of the same compound?
**A.** metabolized to form unidentified brominated metabolites

**Q.** And the solubility [7]?
**A.** ~30 µM (≈ 16.5 µg/mL)

**Q.** What does the source list for O=C(O)c1cc(Br)c(Br)c(Br)c1Br [TBBA, 2,3,4,5-tetrabromobenzoic acid]?
**A.** Phase II metabolites detected (glucuronidation) [8]: no Phase II metabolites were detected; loss of parent compound during Phase II incubation [8]: no significant losses; Phase II metabolites detected (sulfation, glutathione conjugation) [9]: no Phase II metabolites were detected; loss of parent compound during Phase II incubation [9]: no significant losses

**Q.** Which results are given for CCCCC(CC)COC(=O)c1c(Br)c(Br)c(Br)c(Br)c1C(=O)O (stereo not drawn) [TBMEHP, mono(2-ethylhexyl) 2,3,4,5-tetrabromophthalate]?
**A.** Phase II metabolites detected (glucuronidation) [8]: no Phase II metabolites were detected; loss of parent compound during Phase II incubation [8]: no significant losses; Phase II metabolites detected (sulfation, glutathione conjugation) [9]: no Phase II metabolites were detected; loss of parent compound during Phase II incubation [9]: no significant losses
